# Test results from PubChem BioAssay AID588823 (The Scripps Research Institute Molecular Screening Center, 2011).
# Active and inactive are the calls of the source.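 Rule for the calls: active = at least 50% inhibition of the target enzyme pPAFAH in mouse brain after oral dosing, with fewer than two other serine hydrolases also hit; inactive = weaker pPAFAH inhibition or two or more other hydrolases hit.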
# Assays:
# Experiment in all cases: pPAFAH inhibition after oral dosing in mice, late-stage follow-up, in vivo study, fluorescence, gel-based ABPP, mouse (AID 588823)
# [1] = tested on: Anti-targets; details: mouse brain membrane proteome, FP-Rh probe
# Summary of the method: (§1)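 Technique: in-gel fluorescence scanning after SDS-PAGE separation; Material: brain membrane proteome from orally dosed wild-type mice; Input: 1 mg/mL membrane protein; Replicates: two mice per group; Control set: vehicle-dosed mice high, blank gel background low; Dosing: 50 mg/kg orally in PEG300; Schedule: 4 h dosing, 30 min probe labelling at 37 °C.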
# [2] = tested on: CES1; details: mouse brain membrane proteome, stronger effect = higher value, dose or concentration not given here
# Summary of the method: as §1
# [3] = tested on: pPAFAH; details: mouse brain membrane proteome, stronger effect = higher value, dose or concentration not given here
# Summary of the method: as §1
compound,measurement,setting,value
Cc1cc(N2CCN(C(=O)Oc3ccc(-c4ccccc4)cn3)CC2)c2ccccc2n1,outcome,[1],inactive
same,anti-target count,"[1]; number of FP-Rh anti-targets, stronger effect = lower value",0
same,inhibition,[2],90%
same,inhibition,[3],95.5%
